The record followed here is ChEMBL document CHEMBL4364327, “Discovery of benzimidazole analogs as a novel interleukin-5 inhibitors” (Eur J Med Chem, 2019).

The structures appear in SMILES notation.

In the first data set the target is T1, Interleukin-5 receptor subunit alpha (Mus musculus) (UniProt P21183).
T1 sequence (whole entry): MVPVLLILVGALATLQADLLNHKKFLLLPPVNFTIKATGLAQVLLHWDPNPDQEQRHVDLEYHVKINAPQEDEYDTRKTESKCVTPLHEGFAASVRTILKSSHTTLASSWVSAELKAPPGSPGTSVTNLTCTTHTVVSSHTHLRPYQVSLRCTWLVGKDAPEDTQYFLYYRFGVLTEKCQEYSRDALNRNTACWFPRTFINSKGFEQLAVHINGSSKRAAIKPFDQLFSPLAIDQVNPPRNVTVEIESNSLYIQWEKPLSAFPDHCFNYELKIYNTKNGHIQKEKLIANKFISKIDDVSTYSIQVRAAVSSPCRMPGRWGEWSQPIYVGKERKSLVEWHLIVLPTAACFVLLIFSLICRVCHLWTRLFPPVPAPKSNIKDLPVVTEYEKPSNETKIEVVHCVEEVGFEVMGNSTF
Briefly: Inhibition of IL-5 receptor in mouse pro-B Y16 cells assessed as decrease in mIL-5 dependent cell proliferation at 30 uM after 48 hrs in presence of 3 units/ml mIL-5 by WST-1 assay relative to control. The format is cell-based.
Conditions: not given
In a few lines:
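Y16 murine early B-cell line was maintained in RPMI-1640 with 8% FBS and 3 units/mL mIL-5. Cells were washed twice in Hanks', resuspended without IL-5 (viability >95%), and plated at 1 × 10⁴ cells per well. A 3 units/mL mIL-5 solution and sample were added. Control wells received medium in place of sample; blank wells received medium in place of mIL-5. After 48 h at 37 °C, WST-1 was added for 2–4 h and A450 was read.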
Background: Formazan colour is commonly taken as a measure of viable cells.
In general, inhibition refers to the share of the control response that was lost under treatment. In the case of `c1ccc(NCc2nc3c(OCC4CCCCC4)cccc3[nH]2)cc1`, the inhibition turned out to be 25%. Same read-out and setting: the figure for `CN(CCO)Cc1nc2c(OCC3CCCCC3)cccc2[nH]1` is 42%; for `OCCC(NCc1nc2c(OCC3CCCCC3)cccc2[nH]1)c1ccccc1` (stereo unspecified) it is 64.7%; for `OCCCCCNCc1nc2c(OCC3CCCCC3)cccc2[nH]1` it is 23.7%. Take `OCCN(Cc1ccccc1)Cc1nc2c(OCC3CCCCC3)cccc2[nH]1`: the inhibition is 62.3%. Same read-out and setting: the figure for `COc1ccc(CN(CCO)Cc2nc3c(OCC4CCCCC4)cccc3[nH]2)cc1` is 73.3%; for `OCCN(Cc1ccc(Cl)cc1)Cc1nc2c(OCC3CCCCC3)cccc2[nH]1` it is 96%. Still for that read-out and setting: the figure for `OCC(Cc1ccccc1)NCc1nc2c(OCC3CCCCC3)cccc2[nH]1` (stereo unspecified) is 81%.

Consider `OCCN(Cc1nc2c(OCC3CCCCC3)cccc2[nH]1)C1CCCCC1`, for which the inhibition was determined as 24%. The same measure, in the same setting: the figure for `OCC(CC1CCCCC1)NCc1nc2c(OCC3CCCCC3)cccc2[nH]1` (stereo unspecified) is 94.7%; for `COc1ccc(NCc2nc3c(OCC4CCCCC4)cccc3[nH]2)cc1` it is 20.3%. Consider `OCCNCc1nc2c(OCC3CCCCC3)cccc2[nH]1`, for which the inhibition came out at 63.3%. With `OCCN(Cc1ccncc1)Cc1nc2c(OCC3CCCCC3)cccc2[nH]1`, the inhibition worked out at 43.3%.

For `OCC(NCc1nc2c(OCC3CCCCC3)cccc2[nH]1)c1ccccc1` (stereo unspecified), the inhibition came out at 77.7%. Same read-out and setting: to `c1ccc(CNCc2nc3c(OCC4CCCCC4)cccc3[nH]2)cc1` belongs 49.3%; to `CCCN(CCO)Cc1nc2c(OCC3CCCCC3)cccc2[nH]1`, 63%; to `CCN(CCO)Cc1nc2c(OCC3CCCCC3)cccc2[nH]1`, 34.7%. The same measure, in the same setting: the figure for `CC(C)(CO)NCc1nc2c(OCC3CCCCC3)cccc2[nH]1` is 54.7%; for `OCCN(Cc1nc2c(OCC3CCCCC3)cccc2[nH]1)CC1CCCCC1` it is 76.7%; for `CCC(CO)NCc1nc2c(OCC3CCCCC3)cccc2[nH]1` (stereo unspecified) it is 94.3%. On to `CCCC(CO)NCc1nc2c(OCC3CCCCC3)cccc2[nH]1` (stereo unspecified), for which the inhibition was determined as 73.3%. Regarding `CC(C)N(CCO)Cc1nc2c(OCC3CCCCC3)cccc2[nH]1`, the inhibition was 10%. Still for that read-out and setting: the figure for `OCCCCNCc1nc2c(OCC3CCCCC3)cccc2[nH]1` is 44.3%. The same measure, in the same setting: the figure for `COc1ccc(CNCc2nc3c(OCC4CCCCC4)cccc3[nH]2)cc1` is 43.3%; for `OCCCNCc1nc2c(OCC3CCCCC3)cccc2[nH]1` it is 52.7%.

System in a further data set: not listed separately
The experiment in a line: Cytotoxicity against human NCI-BL1184 cells assessed as inhibition of cell viability at 30 uM measured after 48 hrs by MTT assay. The format is cell-based. To be noted: read-out: INH. In a few lines: (§1)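 HCC1395 BL or NCI-BL1184 normal B lymphoblasts were cultured in RPMI-1640 or IMDM with 10% FBS at 37 °C and 5% CO₂, with serum but no IL-5. Cells were exposed to compound for 48 h, then to 0.5 mg/mL MTT for a further 3 h. Values are the mean ± SD of three independent measurements.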
On to `OCC(CC1CCCCC1)NCc1nc2c(OCC3CCCCC3)cccc2[nH]1` (stereo unspecified), for which the cytotoxicity at 48 h, 30 µM turned out to be 9.8%. Same read-out and setting: the figure for `CCC(CO)NCc1nc2c(OCC3CCCCC3)cccc2[nH]1` (stereo unspecified) is 10.2%.

System in the next data set: not listed separately
The experiment in a line: Cytotoxicity against human HCC1395BL cells assessed as inhibition of cell viability at 30 uM measured after 48 hrs by MTT assay. The format is cell-based. The following applies: read-out: INH. In a few lines:
as §1
In the case of `OCC(CC1CCCCC1)NCc1nc2c(OCC3CCCCC3)cccc2[nH]1` (stereo unspecified), the cytotoxicity at 48 h, 30 µM was determined as 12.5%. Same read-out and setting: the figure for `CCC(CO)NCc1nc2c(OCC3CCCCC3)cccc2[nH]1` (stereo unspecified) is 7.5%.

The next data set has as its target T1, Interleukin-5 receptor subunit alpha (Mus musculus). The experiment in a line: Inhibition of IL-5 receptor in mouse pro-B Y16 cells assessed as decrease in mIL-5 dependent cell proliferation at 50 uM after 48 hrs in presence of 3 units/ml mIL-5 by WST-1 assay relative to control. The format is cell-based.
Conditions: not given
With `O=c1c(-c2ccc(O[C@@H]3O[C@H](CO)[C@@H](O)[C@H](O)[C@H]3O)cc2)coc2cc(O)cc(O)c12`, the inhibition was determined as 79.1%. The same measure, in the same setting: the figure for `CCCC1O[C@@H]2C[C@H]3[C@@H]4CCC5=CC(=O)C=C[C@]5(C)[C@H]4[C@@H](O)C[C@]3(C)[C@]2(C(=O)CO)O1` (stereo partly specified) is 70.2%.
